# Source: article PMC4500736 (Journal of neuroscience methods, 2015)
# Where no end group is shown, it is not given here.
# Experiments:
# [1] = dissolved in 0.9% sterile saline; cited from earlier work
# [2] = system: unilateral 6-OHDA lesioned F344 rats; assay: d-amphetamine-induced rotation in 6-OHDA-lesioned rats; format: in vivo, rat; details: animals taken out to 6 weeks (data not shown), n = 3 DNSP-11, n = 2 vehicle
# normal F344 rats = format: in vivo, rat; details: 300 μg intranasal 5 days a week for 3 weeks, p < 0.05
# Method in brief: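 Normal F344 rats under light isoflurane (~1.0–3.0% with […]), supine. Striatum and SN harvested as 2 mm sections, frozen −80 °C. DA, DOPAC, HVA by HPLC-EC (ng/g wet tissue); turnover ratios; one-way ANOVA, Bonferroni.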
# [3] = system: unilateral 6-OHDA lesioned F344 rats; assay: TH+ fiber density in the SNpr of 6-OHDA lesioned rats; format: in vivo, rat; details: mean ± SEM
# Method in brief: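 Unilateral 3-site striatal 6-OHDA lesion (right hemisphere). Intranasal test compound 300 μg or vehicle daily for 7 days pre-lesion, ~60 min before infusion, then 35 ± 3 days. Midbrain fixed in 4% paraformaldehyde for 24 h, then 15 & 30% sucrose; 30 μm coronal sections. Ipsilateral SNpr TH+ immunoreactive area measured at −5.24, −5.60 and −5.96 mm from bregma. Two-tailed unpaired t-test.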
# [4] = system: unilateral 6-OHDA lesioned F344 rats; assay: DA and DA metabolite levels; format: in vivo, rat; details: 5 weeks post 6-OHDA, 300 μg intranasal daily, p < 0.01
substance,measurement,setting,value
"PPEAPAEDRSL-NH2 [DNSP-11, Dopamine neuron stimulating peptide-11]",stability in 0.9% sterile saline,[1],stable
same,reduction in d-amphetamine-induced rotations compared to vehicle,[2],21%
same,increase in DA turnover in the SN compared to vehicle,normal F344 rats,34%
same,increase in DA turnover in the striatum compared to vehicle,normal F344 rats,25%
same,"Fiber Density for the Lesioned SNpr, Rostral","[3]; n = 6, vehicle 0.20 ± 0.03",0.26 ± 0.09
same,"Fiber Density for the Lesioned SNpr, Middle","[3]; n = 6, vehicle 0.22 ± 0.07",0.41 ± 0.20
same,"Fiber Density for the Lesioned SNpr, Caudal","[3]; n = 6, vehicle 1.10 ± 0.67",0.91 ± 0.41
same,reduction in DA turnover in the ipsilateral side to the lesion compared to vehicle,[4],39%
